# Activity calls are given as the source filed them. The rule behind the calls is not given here.
# Columns and labels:
# Brugia malayi [1] = assay: Antifilarial activity against female adult Brugia malayi assessed as inhibition of MTT reduction at LC100 concentration after 24 hrs; type: functional
# Brugia malayi [2] = assay: Ratio of diethylcarbamazine citrate LC100 to compound LC100 for female adult Brugia malayi; type: functional
# Brugia malayi [3] = assay: Ratio of diethylcarbamazine citrate IC50 to compound IC50 for microfilariae Brugia malayi; type: functional
# [4] = Selectivity index, ratio of CC50 for african green monkey Vero cells to IC50 for microfilariae Brugia malayi; type: functional
# Procedure, shortened: (§1)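 Selectivity index was calculated as CC50 (concentration killing 50% of cells) divided by the motility IC50 (concentration giving 50% motility inhibition). This was done separately for female adult worms and for microfilariae of B. malayi.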
# [5] = Cytotoxicity against african green monkey Vero cells; type: cell-based; conditions: chlorocebus sabaeus
# Brugia malayi [6] = assay: Antifilarial activity against microfilariae Brugia malayi assessed as inhibition of motility after 24 hrs by microscopic analysis; type: functional, organism-based; conditions: for IC50: Brugia malayi, 24 h
# Procedure, shortened: (§2)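 In vitro, female adult worms and microfilariae of Brugia malayi were scored for motility. LC100 is the concentration giving 100% motility inhibition, which is taken as parasite death. IC50 is the concentration giving 50% motility inhibition. Adult worms were also run in a parallel MTT reduction assay, reported as mean % inhibition.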
# Brugia malayi [7] = assay: Antifilarial activity against adult Brugia malayi infected in jirds assessed as reduction in worms recovered from host at 100 mg/kg, sc qd for 5 days measured after 56 days relative to control; type: functional; parameters: scale not given: the % may be the effect or the level left
# Procedure, shortened: (§3)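 Jirds (Meriones unguiculatus) infected with B. malayi were dosed s.c. once daily for 5 days, at 100 mg/kg or, for the reference drug, 25 mg/kg; vehicle-treated animals served as controls (4–6 animals per group). Microfilariae in the peritoneal cavity were assessed on days 7/8 after treatment began. Recovered adult worms were counted as % inhibition over untreated control, with % sterile females scored. Data are mean ± SD, compared by Student's t test.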
# [8] = Selectivity index, ratio of CC50 for african green monkey Vero cells to IC50 for female adult Brugia malayi; type: functional; procedure, shortened: as §1
# Brugia malayi [9] = assay: Antifilarial activity against adult Brugia malayi infected in jirds assessed as sterile female worms recovered from host at 100 mg/kg, sc qd for 5 days measured after 56 days relative to control; type: functional; conditions: route subcutaneous; procedure, shortened: as §3
# Brugia malayi [10] = assay: Antifilarial activity against female adult Brugia malayi assessed as inhibition of motility after 24 hrs by microscopic analysis; type: functional, organism-based; conditions: for IC50: Brugia malayi, 24 h; procedure, shortened: as §2
# Brugia malayi [11] = assay: Antifilarial activity against adult Brugia malayi infected in jirds assessed as decrease in microfilarial activity isolated from host peritoneal cavity at 100 mg/kg, sc qd for 5 days measured after 7 to 8 days; type: functional, organism-based; parameters: dose 100 mg/kg; procedure, shortened: as §3
# Meriones unguiculatus = assay: Toxicity against jird infected with adult Brugia malayi assessed as behavioural change at 100 mg/kg, sc qd for 5 days measured up to 56 days; type: organism-based; parameters: dose 100 mg/kg, route subcutaneous; conditions: gerbil, in vivo
# Brugia malayi [12] = assay: Ratio of diethylcarbamazine citrate IC50 to compound IC50 for female adult Brugia malayi; type: functional
# Brugia malayi [13] = assay: Antifilarial activity against adult Brugia malayi infected in jirds assessed as decrease in microfilarial activity isolated from host peritoneal cavity at 25 mg/kg, sc qd for 5 days measured after 7 to 8 days; type: functional, organism-based; parameters: dose 25 mg/kg; procedure, shortened: as §3
# Brugia malayi [14] = assay: Antifilarial activity against adult Brugia malayi infected in jirds assessed as reduction in worms recovered from host at 25 mg/kg, sc qd for 5 days measured after 56 days relative to control; type: functional, organism-based; parameters: dose 25 mg/kg; procedure, shortened: as §3
# Brugia malayi [15] = assay: Antifilarial activity adult against Brugia malayi infected in jirds assessed as sterile female worms recovered from host at 25 mg/kg, sc qd for 5 days measured after 56 days relative to control; type: functional; conditions: route subcutaneous; procedure, shortened: as §3
SMILES,inhibition (INH) (Brugia malayi [1]) [%],Ratio (Brugia malayi [2]),Ratio IC50 (Brugia malayi [3]),Ratio CC50/IC50 [4],CC50 [5] [µg/mL],LC100 (Brugia malayi [6]) [µM],IC50 (Brugia malayi [6]) [µM],Activity (Brugia malayi [7]; route subcutaneous) [%],Ratio CC50/IC50 [8],Activity (Brugia malayi [9]) [%],LC100 (Brugia malayi [10]) [µM],IC50 (Brugia malayi [10]) [µM],Activity (Brugia malayi [11]),Activity (Meriones unguiculatus),Ratio IC50 (Brugia malayi [12]),Activity (Brugia malayi [7]),Activity (Brugia malayi [13]),Activity (Brugia malayi [14]),Activity (Brugia malayi [15]) [%]
CC(=O)O[C@H]1CC[C@]2(C)[C@H]3C(=O)C=C4[C@@H]5C[C@@](C)(C(=O)NCc6ccccc6)CC[C@]5(C)CC[C@@]4(C)[C@]3(C)CC[C@H]2C1(C)C,48.79,32,160,264.06,584,50,2.21,54.21,66.02,11,25,8.84,inactive,Non-toxic,,,,,
CCCCCCCCNC(=O)[C@@]1(C)CC[C@]2(C)CC[C@]3(C)C(=CC(=O)[C@@H]4[C@@]5(C)CC[C@H](OC(C)=O)C(C)(C)[C@@H]5CC[C@]43C)[C@@H]2C1,52.15,8,,2.53,106,100,42,,6.01,5,100,17.7,inactive,,16,inactive,,,
COC(=O)[C@@]1(C)CC[C@]2(C)CC[C@]3(C)C(=CC(=O)[C@@H]4[C@@]5(C)CC[C@H](OC(C)=O)C(C)(C)[C@@H]5CC[C@]43C)[C@@H]2C1,7.47,,,3.58,7.92,25,2.21,,,,>100,,,,,,,,
CCCCCCCCCCCC(=O)O[C@H]1CC[C@]2(C)[C@H]3C(=O)C=C4[C@@H]5C[C@@](C)(C(=O)O)CC[C@]5(C)CC[C@@]4(C)[C@]3(C)CC[C@H]2C1(C)C,10.69,,,,,>100,,,,,>100,,,,,,,,
CC1(C)[C@@H](O)CC[C@]2(C)[C@H]3C(=O)C=C4[C@@H]5C[C@@](C)(C(=O)O)CC[C@]5(C)CC[C@@]4(C)[C@]3(C)CC[C@@H]12 [ENOXOLONE],21.71,,,,,12.5,1.2,,,,>100,,,,,,,,
CC(=O)O[C@H]1CC[C@]2(C)[C@H]3C(=O)C=C4[C@@H]5C[C@@](C)(C(=O)O)CC[C@]5(C)CC[C@@]4(C)[C@]3(C)CC[C@H]2C1(C)C [ACETOXOLONE],9.45,,,,,>100,,,,,>100,,,,,,,,
CCN(CC)C(=O)N1CCN(C)CC1.O=C(O)CC(O)(CC(=O)O)C(=O)O [DIETHYLCARBAMAZINE CITRATE],64,,,25.7,9100,500,354,,31.5,,800,289,,,,,inactive,inactive,11
CCOC(=O)[C@@]1(C)CC[C@]2(C)CC[C@]3(C)C(=CC(=O)[C@@H]4[C@@]5(C)CC[C@H](OC(C)=O)C(C)(C)[C@@H]5CC[C@]43C)[C@@H]2C1,28.78,,,1.16,10.3,50,8.84,,,,>100,,,,,,,,
